Test results as given in ChEMBL document CHEMBL1143101, “Understanding the cardioprotective effects of flavonols: discovery of relaxant flavonols without antioxidant activity” (J Med Chem, 2008).

Experiments:
Aorta [1] = experiment: DPPH scavenging activity in Sprague-Dawley rat thoracic aorta at 100 uM relative to control; assay type: functional
Procedure, shortened: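 Cell-free DPPH radical scavenging. Flavonol in DMSO mixed 1:1 with 0.1 mM DPPH in methanol, 10 min at room temperature in the dark, absorbance read at 560 nm. Level = (A flavonol/A DPPH) × 100, as % of vehicle.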

Aorta [2] = experiment: Vascular activity in KPSS precontracted Sprague-Dawley rat thoracic aorta assessed as endothelium dependent relaxation; assay type: functional, tissue-based; set-up: Activity: concentration or dose not given beside the values; conditions: for EC50: Rattus norvegicus, Sprague-Dawley, Thoracic aorta
Aorta [3] = experiment: Antioxidant activity in Sprague-Dawley rat thoracic aorta assessed as superoxide levels at 10 uM by lucigenin-enhanced chemiluminescence assay relative to control; assay type: functional
Procedure, shortened: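 Male Sprague-Dawley aortic rings incubated 45 min at 37 °C, pH 7.4, in Krebs-HEPES with DETCA 3 mM (inactivates SOD), NADPH 100 µM and flavonol 10 µM (DMSO 1%). Rings then moved to wells containing lucigenin 50 µM and NADPH 100 µM, and photon emission counted. Counts normalized to dry tissue weight (dried 48 h, 65 °C), expressed as % of vehicle; n = rats.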

Aorta [4] = experiment: Vasorelaxant activity against KCl-induced contraction in endothelium-intact Sprague-Dawley rat thoracic aorta; assay type: functional, tissue-based; set-up: Activity: scale not given: the % may be the effect or the level left; conditions: for EC50: Rattus norvegicus, Sprague-Dawley, Thoracic aorta
Aorta [5] = experiment: Vasorelaxant activity against KCl-induced contraction in endothelium-denuded Sprague-Dawley rat thoracic aorta; assay type: functional, tissue-based; set-up: Activity: scale not given: the % may be the effect or the level left; conditions: for EC50: Rattus norvegicus, Sprague-Dawley, Thoracic aorta
Aorta [6] = experiment: Vasorelaxant activity against U46619-induced contraction in endothelium-denuded Sprague-Dawley rat thoracic aorta; assay type: functional, tissue-based; set-up: Activity: scale not given: the % may be the effect or the level left; conditions: for EC50: Rattus norvegicus, Sprague-Dawley, Thoracic aorta
Aorta [7] = experiment: Vasorelaxant activity against U46619-induced contraction in endothelium-intact Sprague-Dawley rat thoracic aorta; assay type: functional, tissue-based; set-up: Activity: scale not given: the % may be the effect or the level left; conditions: for EC50: Rattus norvegicus, Sprague-Dawley, Thoracic aorta
Aorta [8] = experiment: Effect on acetylcholine-induced vasorelaxation in xanthine/xanthine oxidase exposed Sprague-Dawley rat thoracic aorta; assay type: functional, tissue-based; set-up: Activity: scale not given: the % may be the effect or the level left; conditions: for EC50: Rattus norvegicus, Sprague-Dawley, Thoracic aorta
Procedure, shortened: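 Aortic rings incubated with xanthine oxidase 0.016 U/mL for 30 min, then flavonol 30 µM for 20 min, then xanthine 100 µM for 10 min. Rings then precontracted with U46619 and cumulative acetylcholine concentration-response curves recorded. Relaxation given as % of U46619 precontraction; mean ± SEM, n = rats.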

Aorta [9] = experiment: Effect on acetylcholine-induced vasorelaxation in pyrogallol exposed Sprague-Dawley rat thoracic aorta; assay type: functional, tissue-based; set-up: Activity: scale not given: the % may be the effect or the level left; conditions: for EC50: Rattus norvegicus, Sprague-Dawley, Thoracic aorta
Procedure, shortened: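 Endothelium-intact male Sprague-Dawley aortic rings in organ baths with nifedipine 30 nM. Pretreated 20 min with pyrogallol 30 µM, alone or with flavonol 30 µM (15% DMSO/85% methanol), or vehicle. Rings precontracted with U46619 1–10 nM to about 50% of the 123 mM KCl response, then cumulative acetylcholine curves run. Relaxation given as % of precontraction; mean ± SEM, n = rats.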

Structure (SMILES)	EC50 (Aorta [2]) [µM]	EC50 (Aorta [4]) [µM]	EC50 (Aorta [5]) [µM]	EC50 (Aorta [6]) [µM]	EC50 (Aorta [7]) [µM]	EC50 (Aorta [8]) [µM]	EC50 (Aorta [9]) [µM]	Activity (Aorta [1]) [%]	Activity (Aorta [2]) [%]	Activity (Aorta [3]) [%]	Activity (Aorta [4]) [%]	Activity (Aorta [5]) [%]	Activity (Aorta [6]) [%]	Activity (Aorta [7]) [%]	Activity (Aorta [8]) [%]	Activity (Aorta [9]) [%]
O=c1c(O)c(-c2ccc(C(F)(F)F)cc2)oc2ccccc12								90	6	85						
CC(C)(C)c1ccc(-c2oc3ccccc3c(=O)c2O)cc1								71	10	111						
Cc1ccc(-c2oc3ccccc3c(=O)c2O)cc1								76	13	101						
COc1ccc(-c2oc3ccccc3c(=O)c2O)cc1								51	16	89						
Cc1cccc(-c2oc3ccccc3c(=O)c2O)c1	74.1							80	37	85						
COc1cccc(-c2oc3ccccc3c(=O)c2O)c1	7.08	7.76	8.91	3.72	3.02			71	79	74	87	86	93	101		
O=c1c(O)c(-c2cccc(C(F)(F)F)c2)oc2ccccc12	115							89	23	80						
O=c1c(O)c(-c2ccccc2)oc2ccccc12 [FLAVONOL]	7.59							83	91	70						
O=c1c(O)c(-c2ccc(Cl)cc2)oc2ccccc12	8.13							93	37	100						
O=c1c(O)c(-c2ccc(O)c(C(F)(F)F)c2)oc2ccccc12	16.6							26	77	109						

The remaining compounds from weak to strong by EC50 (Aorta [2]), led by results:

EC50 (Aorta [2]) [µM]	EC50 (Aorta [4]) [µM]	EC50 (Aorta [5]) [µM]	EC50 (Aorta [6]) [µM]	EC50 (Aorta [7]) [µM]	EC50 (Aorta [8]) [µM]	EC50 (Aorta [9]) [µM]	Structure (SMILES)	Activity (Aorta [1]) [%]	Activity (Aorta [2]) [%]	Activity (Aorta [3]) [%]	Activity (Aorta [4]) [%]	Activity (Aorta [5]) [%]	Activity (Aorta [6]) [%]	Activity (Aorta [7]) [%]	Activity (Aorta [8]) [%]	Activity (Aorta [9]) [%]
6.76							O=c1c(O)c(-c2cccc(Cl)c2)oc2ccccc12	87	53	75						
5.01	5.5	6.31	3.02	1.35	0.055	0.0646	O=c1c(O)c(-c2ccc(O)c(O)c2)oc2ccccc12	36	102	27	100	100	100	101	84	81
4.68							CC(C)(C)c1cc(-c2oc3ccccc3c(=O)c2O)ccc1O	26	38	108						
4.68	5.13	5.5	3.16	1.66			O=c1c(O)c(-c2ccc(O)cc2)oc2ccccc12	32	99	74	95	92	102	100		
4.47	4.79	5.62	1.66	0.871	0.0891	0.275	COc1cc(-c2oc3ccccc3c(=O)c2O)ccc1O	24	98	106	100	93	100	101	62	42
4.37							Cc1cc(-c2oc3ccccc3c(=O)c2O)ccc1O	25	98	105						
3.24							O=c1c(O)c(-c2cccc(O)c2)oc2ccccc12	87	98	78						
2.51							O=c1c(O)c(-c2ccc(O)c(Br)c2)oc2ccccc12	23	100	96						
